Among the data in ChEMBL document CHEMBL1124366, “Synthesis and biological properties of N63-carboxamides of teicoplanin antibiotics. Structure-activity relationships” (J Med Chem, 1989) are MIC and ED50 values, retold here.

Converted amounts (≈) assume the structure as drawn.

Common to all, as to format: functional
The subject of test [1] is Staphylococcus epidermidis. Briefly: In vitro minimum inhibitory concentration against Staphylococcus epidermis ATCC 12228.
The test system of the next test is Staphylococcus aureus. The test is described as follows: In vitro minimum inhibitory concentration against Staphylococcus aureus Tour.
Test [2] concerns Streptococcus pyogenes. The test is described as follows: In vivo effective dose given perorally to mice infected with Streptococcus pyogenes C 203. To be noted: po. The essentials: (§1)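 Mice (five per treatment group, five groups) infected intraperitoneally with about 10⁵ cells of Strep. pyogenes C 203, about 100× the LD50. ED50 (mg/kg) was calculated from the percentage of mice surviving at each dose on day 7.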

A further test relates to Streptococcus pneumoniae. The test is described as follows: In vitro minimum inhibitory concentration against Streptococcus pneumoniae UC41.
In a further test the test system is Enterococcus faecalis. Briefly: In vitro minimum inhibitory concentration against Streptococcus faecalis ATCC 7080.
In test [3] the test system is Streptococcus pyogenes. The test is described as follows: Subcutaneously administration into mice infected with Streptococcus pyogenes C 203. The note with it: sc. The essentials: as §1
Test [4] deals with Streptococcus pyogenes. Briefly: In vitro minimum inhibitory concentration against Streptococcus pyogenes C 203.

A word on the MIC: it is the smallest concentration in the dilution series that meets the test's criterion for growth inhibition. High values mean a need for much substance, low ones inhibition by little substance. By ED50 is commonly meant the dose that gives a 50% effect, or the effect in half of the subjects. A lower ED50 goes with an effect at a small dose. Take `CC(=O)N[C@@H]1[C@H](O[C@@H]2c3ccc(c(Cl)c3)Oc3cc4cc(c3O[C@@H]3O[C@@H](CO)[C@@H](O)[C@H](O)[C@@H]3NC(=O)CCCCCCC(C)C)Oc3ccc(cc3Cl)C[C@H]3NC(=O)[C@H](N)c5ccc(O)c(c5)Oc5cc(O)cc(c5)[C@H](NC3=O)C(=O)N[C@H]4C(=O)N[C@H]3C(=O)N[C@@H]2C(=O)N[C@H](C(=O)NCCN2CCCC2)c2cc(O)cc(O[C@H]4O[C@H](CO)[C@@H](O)[C@@H](O)[C@@H]4O)c2-c2cc3ccc2O)O[C@@H](CO)[C@@H](O)[C@@H]1O`: the MIC in test [1] was determined as 0.12 µg/mL (≈ 0.0607 µM); against Staphylococcus aureus, 0.12 µg/mL (≈ 0.0607 µM); in the test with Streptococcus pneumoniae it was 0.12 µg/mL (≈ 0.0607 µM); against Enterococcus faecalis, 0.12 µg/mL (≈ 0.0607 µM); against Streptococcus pyogenes [4], 0.06 µg/mL (≈ 0.0304 µM). In addition, the values for the ED50 in the test on Streptococcus pyogenes [2] and in the test on Streptococcus pyogenes [3] were 173 mg/kg and 0.06 mg/kg, respectively.
`CC(=O)N[C@@H]1[C@H](O[C@@H]2c3ccc(c(Cl)c3)Oc3cc4cc(c3O[C@@H]3O[C@@H](CO)[C@@H](O)[C@H](O)[C@@H]3NC(=O)CCCCCCC(C)C)Oc3ccc(cc3Cl)C[C@H]3NC(=O)[C@H](N)c5ccc(O)c(c5)Oc5cc(O)cc(c5)[C@H](NC3=O)C(=O)N[C@H]4C(=O)N[C@H]3C(=O)N[C@@H]2C(=O)N[C@H](C(=O)NCC(=O)O)c2cc(O)cc(O[C@H]4O[C@H](CO)[C@@H](O)[C@@H](O)[C@@H]4O)c2-c2cc3ccc2O)O[C@@H](CO)[C@@H](O)[C@@H]1O`: the MIC turned out to be 0.12 µg/mL (≈ 0.062 µM) in test [1]; 0.12 µg/mL (≈ 0.062 µM) against Staphylococcus aureus; 0.12 µg/mL (≈ 0.062 µM) in the test with Streptococcus pneumoniae; 0.25 µg/mL (≈ 0.129 µM) in the test on Enterococcus faecalis; 0.12 µg/mL (≈ 0.062 µM) against Streptococcus pyogenes [4]. Further, the results for the ED50 with Streptococcus pyogenes [2] and with Streptococcus pyogenes [3] were greater than 300 mg/kg and 0.23 mg/kg, respectively.
For the molecule `CC(=O)N[C@@H]1[C@H](O[C@@H]2c3ccc(c(Cl)c3)Oc3cc4cc(c3O[C@@H]3O[C@@H](CO)[C@@H](O)[C@H](O)[C@@H]3NC(=O)CCCCCCC(C)C)Oc3ccc(cc3Cl)C[C@H]3NC(=O)[C@H](N)c5ccc(O)c(c5)Oc5cc(O)cc(c5)[C@H](NC3=O)C(=O)N[C@H]4C(=O)N[C@H]3C(=O)N[C@@H]2C(=O)N[C@H](C(=O)N2CCN(C)CC2)c2cc(O)cc(O[C@H]4O[C@H](CO)[C@@H](O)[C@@H](O)[C@@H]4O)c2-c2cc3ccc2O)O[C@@H](CO)[C@@H](O)[C@@H]1O`, the MIC in test [1] worked out at 0.12 µg/mL (≈ 0.0612 µM); against Staphylococcus aureus it was 0.12 µg/mL (≈ 0.0612 µM); against Streptococcus pneumoniae it was 0.12 µg/mL (≈ 0.0612 µM); against Enterococcus faecalis, 0.06 µg/mL (≈ 0.0306 µM); in the test on Streptococcus pyogenes [4], 0.06 µg/mL (≈ 0.0306 µM). For the same molecule, the ED50 in the test with Streptococcus pyogenes [2] is 115 mg/kg; in the test on Streptococcus pyogenes [3], less than 0.03 mg/kg.
For `CC(=O)N[C@@H]1[C@H](O[C@@H]2c3ccc(c(Cl)c3)Oc3cc4cc(c3O[C@@H]3O[C@@H](CO)[C@@H](O)[C@H](O)[C@@H]3NC(=O)CCCCCCC(C)C)Oc3ccc(cc3Cl)C[C@H]3NC(=O)[C@H](N)c5ccc(O)c(c5)Oc5cc(O)cc(c5)[C@H](NC3=O)C(=O)N[C@H]4C(=O)N[C@H]3C(=O)N[C@@H]2C(=O)N[C@H](C(=O)N2CCSCC2)c2cc(O)cc(O[C@H]4O[C@H](CO)[C@@H](O)[C@@H](O)[C@@H]4O)c2-c2cc3ccc2O)O[C@@H](CO)[C@@H](O)[C@@H]1O`, the minimum inhibitory concentration (MIC) in test [1] was determined as 0.25 µg/mL (≈ 0.127 µM); with Staphylococcus aureus, 0.12 µg/mL (≈ 0.0611 µM); with Streptococcus pneumoniae it was 0.12 µg/mL (≈ 0.0611 µM); with Enterococcus faecalis it was 0.12 µg/mL (≈ 0.0611 µM); against Streptococcus pyogenes [4], 0.06 µg/mL (≈ 0.0305 µM). The ED50 in the test with Streptococcus pyogenes [2] was 220 mg/kg; in the test with Streptococcus pyogenes [3] it was 0.08 mg/kg.
